For data set [1], the system named is KG-1. In words: Antiproliferative activity against FGFR1 fused human KG1 cells after 72 hrs by CCK8 assay. Format: functional, cell-based. To be noted: KG-1, 72 h. The method, boiled down: (§1)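 Cells seeded at low density in growth medium and compounds added the next day. Incubated 72 h, then proliferation read by sulforhodamine B, MTT or CCK-8. IC50 obtained by four-parameter concentration-response curve fitting.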

A further data set concerns SNU-16. Nature of the data set: Antiproliferative activity against FGFR2 amplified human SNU16 cells after 72 hrs by CCK8 assay. The class given is functional, cell-based. The note with it: SNU-16, 72 h. In outline:
as §1

A further data set relates to NCI-H716. Nature of the data set: Antiproliferative activity against FGFR2 amplified human NCI-H716 cells after 72 hrs by CCK8 assay. The note with it: NCI-H716, 72 h. Format: functional, cell-based. The method, boiled down:
as §1
In general terms: Tetrazolium assays rely on reduction of a dye to a coloured formazan, in cell work by metabolically active cells.

Data set [2] can be described thus: Antiproliferative activity against human UM-UC-14 cells harboring FGFR3 mutation after 72 hrs by CCK8 assay. The note with it: UMUC14, 72 h. Format: functional, cell-based. The method, boiled down: as §1
A short description of data set [3]: Half life in ICR(CD-1) mouse at 10 mg/kg, po administered via gavage by triple quadrupole mass spectrometric analysis. The class given is ADME, organism-based. The note with it: in vivo. In outline: (§2)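 Oral gavage at 1 mg/mL in 1% Tween80/water to male ICR mice (18-22 g, n=3). Plasma sampled at 0.25, 0.5, 1, 2, 4, 8 and 24 h, protein precipitated with methanol:acetonitrile (1:1) containing internal standard, and quantified by UPLC-triple quadrupole MS. AUC and MRT were taken from per-animal time-concentration curves. Cmax is the maximum plasma level and Tmax the time to reach it.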

Data set [4] is described as follows: Tmax in ICR(CD-1) mouse at 10 mg/kg, po administered via gavage by triple quadrupole mass spectrometric analysis. Format: ADME, organism-based. The note with it: in vivo. The method, boiled down:
(§3)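 Dosed by gavage at 1 mg/mL in 1% Tween80/water to male ICR mice, 18-22 g, n=3. Blood taken at 0.25, 0.5, 1, 2, 4, 8 and 24 h. Plasma precipitated with methanol:acetonitrile (1:1) containing internal standard, then UPLC-MS/MS on a C18 column with an ammonium acetate/formic acid–acetonitrile gradient. Tmax read directly from the data; MRT calculated per animal from concentration–time curves.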

The nature of data set [5]: Cmax in ICR(CD-1) mouse at 10 mg/kg, po administered via gavage by triple quadrupole mass spectrometric analysis. The class given is ADME, organism-based. Also on record: dose 10 mg/kg, route oral. To be noted: in vivo. In outline:
as §2

A short description of data set [6]: AUC (0 to t) in ICR(CD-1) mouse at 10 mg/kg, po administered via gavage by triple quadrupole mass spectrometric analysis. Format: ADME, organism-based. To be noted: in vivo. In outline:
as §2

A short description of data set [7]: AUC (0 to infinity) in ICR(CD-1) mouse at 10 mg/kg, po administered via gavage by triple quadrupole mass spectrometric analysis. The class given is ADME, organism-based. Also on record: dose 10 mg/kg, route oral, time infinity. To be noted: in vivo. The method, boiled down: as §2
The nature of data set [8]: MRT in ICR(CD-1) mouse at 10 mg/kg, po administered via gavage by triple quadrupole mass spectrometric analysis. The class given is ADME, organism-based. To be noted: in vivo. In outline:
as §3

Data set [9] in a line: Solubility of compound. The class given is physicochemical.
The nature of data set [10]: Permeability in human Caco2 cells at 5 uM after 120 mins by LC-MS/MS analysis relative to control. Format: ADME, cell-based. To be noted: Caco-2, read-out: Fabs. The method, boiled down:
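Caco-2 (C2BBe1) monolayers grown confluent on collagen-coated transwell membranes. Buffer is HBSS with 10 mM HEPES at pH 7.4 and pH 6.8. Compound 5 µM added to the apical or basolateral side; duplicate samples taken at 120 min and analysed by LC-MS/MS. Results given as Papp A→B and B→A and efflux ratio B→A/A→B.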

Data set [11] in a line: Efflux ratio of permeability in human Caco2 cells at 5 uM after 120 mins by LC-MS/MS analysis. The note with it: Caco-2. Format: ADME, cell-based. The method, boiled down: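 Caco-2 (C2BBe1) monolayers grown to confluence on collagen-coated transwell polycarbonate membranes. Compound at 5 μM added apically or basolaterally in HBSS with 10 mM HEPES at pH 7.4 and 6.8. Duplicate samples taken at 120 min and analysed by LC-MS/MS. Efflux ratio = Papp(B→A)/Papp(A→B).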

The target of data set [12] is T1, Discoidin domain-containing receptor 2 (Homo sapiens, UniProt Q16832).
T1 sequence (Q16832 whole entry): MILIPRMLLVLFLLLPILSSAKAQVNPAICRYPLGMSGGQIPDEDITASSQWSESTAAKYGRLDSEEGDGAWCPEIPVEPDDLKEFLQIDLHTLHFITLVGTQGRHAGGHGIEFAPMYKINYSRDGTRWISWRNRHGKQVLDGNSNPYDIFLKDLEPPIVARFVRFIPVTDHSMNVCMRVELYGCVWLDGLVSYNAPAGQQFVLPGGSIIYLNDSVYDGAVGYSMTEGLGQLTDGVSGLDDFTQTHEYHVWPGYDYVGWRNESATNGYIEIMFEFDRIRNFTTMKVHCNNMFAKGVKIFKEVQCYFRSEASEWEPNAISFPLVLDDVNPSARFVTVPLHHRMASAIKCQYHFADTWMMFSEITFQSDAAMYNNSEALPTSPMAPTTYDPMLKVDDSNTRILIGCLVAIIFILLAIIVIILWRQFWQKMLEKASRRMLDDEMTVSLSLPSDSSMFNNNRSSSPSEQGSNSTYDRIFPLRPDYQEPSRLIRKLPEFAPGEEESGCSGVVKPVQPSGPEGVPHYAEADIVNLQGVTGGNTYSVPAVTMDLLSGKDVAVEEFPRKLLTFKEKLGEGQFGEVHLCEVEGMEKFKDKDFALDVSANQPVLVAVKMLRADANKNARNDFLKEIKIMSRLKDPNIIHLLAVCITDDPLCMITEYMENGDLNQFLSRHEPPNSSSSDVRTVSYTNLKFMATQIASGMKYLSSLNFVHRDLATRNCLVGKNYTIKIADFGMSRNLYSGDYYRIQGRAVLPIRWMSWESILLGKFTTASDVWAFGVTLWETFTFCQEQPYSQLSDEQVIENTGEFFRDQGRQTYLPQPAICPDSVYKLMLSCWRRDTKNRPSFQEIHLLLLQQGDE
Nature of the data set: Inhibition of DDR2 (unknown origin) using poly (Glu, Tyr) 4:1 substrate after 60 mins by ELISA. A general note: ELISA stands for enzyme-linked immunosorbent assay.

Data set [13] has as its target Fibroblast growth factor receptor 1 (Homo sapiens, UniProt P11362). Nature of the data set: Inhibition of FGFR1 (unknown origin) after 60 mins by ELISA.
Data set [14] concerns KG-1. In words: Antiproliferative activity against human KG1 cells after 72 hrs by CCK8 assay. The note with it: KG-1, 72 h.
In data set [15] the test system is NCI-H2286. In words: Antiproliferative activity against human NCI-H2286 cells after 72 hrs by CCK8 assay. To be noted: NCI-H2286, 72 h.
The test system of data set [16] is NCI-H2286. In words: Antiproliferative activity against human NCI-H2286 cells harboring DDR2 mutation after 72 hrs by CCK8 assay. The class given is functional, cell-based. The note with it: NCI-H2286, 72 h. In outline:
as §1

Data set [17] concerns NCI-H2286. Nature of the data set: Antitumor activity against human NCI-H2286 cells xenografted in SCID mouse assessed as tumor growth inhibition at 50 mg/kg, po qd for 10 consecutive days relative to control. The class given is functional. To be noted: read-out: TGI. In outline:
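NCI-H2286 xenograft established by s.c. fragment implantation. At 100-150 mm³ mice were randomized (vehicle n=10, treated n=5) and given compound orally once daily for 10 days. Tumour volume = length×width²/2, measured twice weekly. TGI taken on the final day from change in volume relative to vehicle, with Student's t-test.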
On the technique in general: A xenograft is tissue or cells of one species grown in another, often human tumour cells in immunodeficient mice.

The subject of data set [18] is T2, Discoidin domain-containing receptor 2 (Homo sapiens), Q16832 [I638F].
T2 sequence (whole entry): T1 sequence (Q16832 whole entry) with I638F
To be noted: NCI-H2286, 100 nM.

Data set [19] deals with T3, Discoidin domain-containing receptor 2 (Homo sapiens) (UniProt Q16832).
T3 sequence (whole entry): T1 sequence (Q16832 whole entry)
In words: Inhibition of DDR2 (unknown origin) at 20 uM using poly (Glu, Tyr) 4:1 substrate after 60 mins by ELISA relative to control. The method, boiled down: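 ELISA with purified recombinant DDR2 on poly(Glu,Tyr) 4:1 precoated at 20 µg/mL. 10 µM ATP in HEPES pH 7.4 buffer with MgCl2, MnCl2, Na3VO4 and DTT, 1% DMSO; 60 min at 37 °C. Phosphotyrosine detected by PY99 and HRP anti-mouse IgG with o-phenylenediamine at A490. Inhibition = 1−A490/A490control; two separate experiments.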

The structures appear in SMILES notation. Where a chain is given by its changes, count along the chain named. pIC50: −log10 of the molar value. In brackets after ≈: the same amount, converted by molar mass. Activity calls are given as the source filed them. The calls are words filed in the database; no cut-off is given here.

Chain of Fibroblast growth factor receptor 1 (P11362 whole entry): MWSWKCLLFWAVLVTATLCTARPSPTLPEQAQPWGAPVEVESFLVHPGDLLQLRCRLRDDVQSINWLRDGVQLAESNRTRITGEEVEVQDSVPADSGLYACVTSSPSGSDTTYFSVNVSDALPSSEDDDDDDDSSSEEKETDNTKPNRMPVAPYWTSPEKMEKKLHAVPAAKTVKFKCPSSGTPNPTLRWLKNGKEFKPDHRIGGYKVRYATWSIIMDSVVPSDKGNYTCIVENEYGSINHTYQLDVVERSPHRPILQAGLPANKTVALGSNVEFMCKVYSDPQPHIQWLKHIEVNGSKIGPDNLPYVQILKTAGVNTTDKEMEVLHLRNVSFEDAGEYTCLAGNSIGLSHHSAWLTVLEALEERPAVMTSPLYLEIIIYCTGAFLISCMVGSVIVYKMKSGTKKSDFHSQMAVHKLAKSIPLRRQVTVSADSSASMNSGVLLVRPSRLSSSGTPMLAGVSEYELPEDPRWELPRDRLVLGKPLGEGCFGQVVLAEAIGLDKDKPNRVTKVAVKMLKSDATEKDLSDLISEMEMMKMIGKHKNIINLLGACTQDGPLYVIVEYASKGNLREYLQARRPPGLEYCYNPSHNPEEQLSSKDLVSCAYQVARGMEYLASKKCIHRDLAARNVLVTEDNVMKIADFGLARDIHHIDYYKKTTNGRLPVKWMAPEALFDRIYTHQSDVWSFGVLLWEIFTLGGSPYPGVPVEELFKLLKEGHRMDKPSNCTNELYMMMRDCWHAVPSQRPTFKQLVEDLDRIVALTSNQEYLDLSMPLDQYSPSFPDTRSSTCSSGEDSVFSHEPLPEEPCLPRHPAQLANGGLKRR

The pIC50 is −log10 of the IC50, conventionally taken in molar units. A high value points to a low IC50. As to `COc1cc(CCc2cc(NC(=O)c3ccc(N4C[C@@H](C)N[C@@H](C)C4)cc3)n[nH]2)cc(OC)c1` [FEXAGRATINIB], the pIC50 was 8.24 in the data set with KG-1 [1], 7.71 in the data set on SNU-16, 8.23 in the data set on NCI-H716 and 8.35 in data set [2].
A word on the half-life: it is how long it takes for the measured level to halve. Low readings indicate rapid decline, high ones slow decline. A word on the Tmax: it is the time from dosing to the highest level. The Cmax is the maximum level reached in the sampled fluid or tissue. As usually defined, the AUC(0-t) is exposure summed from dosing to a finite time, without extrapolation to infinity. Read a high AUC(0-t) as high exposure. The term AUC(0-inf) denotes the area under the concentration-time curve extrapolated to infinity. A higher AUC(0-inf) goes with more exposure. In general, MRT refers to a mean duration of stay, worked out from the concentration-time curve. As usually defined, the solubility is the dissolved amount per volume that the medium holds. The low end stands for little dissolved substance, the high end for much dissolved substance. The term efflux ratio denotes the permeability from basolateral to apical divided by that in the opposite direction, in the common usage. Turning to `Cc1ccc(C(=O)Nc2cc(CN3CCN(C)CC3)cc(C(F)(F)F)c2)cc1-c1ccc2c(-c3cnn(C4CC4)c3)n[nH]c2c1`, the half-life in [3] is 1.4 h. The Tmax in data set [4] came out at 1.67 h. In data set [5], this compound gave a Cmax of 111 ng/mL. In [6], this compound registered an AUC(0-t) of 66.2 ng·h/mL. For the same compound, the total exposure AUC(0-inf) in [7] worked out at 610 ng·h/mL. Moreover, the MRT in [8] came to 3.2 h. The solubility in data set [9] stood at 10 µM (≈ 6.14 µg/mL). Further, in data set [10], the Fa at 2 h, 5 µM is 12%. In data set [11], the efflux ratio at 2 h, 5 µM came out at 42.7.
Take `Cc1ccc(C(=O)Nc2cccc(C(F)(F)F)c2)cc1-c1ccc2c(-c3cn[nH]c3)n[nH]c2c1`: the pIC50 in data set [12] is 7.25; in data set [13], < 7.00; with KG-1 [14], < 6.00; in the data set on NCI-H2286 [15] it was < 6.00.
In the case of `Cc1ccc(C(=O)Nc2cccc(C(F)(F)F)c2)cc1-c1ccc2c(-c3cnn(C4CCN(C)CC4)c3)n[nH]c2c1`, the pIC50 in data set [12] was 8.42; with KG-1 [14] it was 7.03; in the data set with NCI-H2286 [15], 7.25. Further, the half-life in data set [3] was 2.75 h. The Tmax in data set [4] turned out to be 1.33 h. The compound also showed a Cmax in data set [5] of 170 ng/mL. The area under the curve AUC(0-t) in data set [6] was determined as 552 ng·h/mL. The AUC(0-inf) in [7] turned out to be 563 ng·h/mL. The compound further came in with an MRT in [8] of 3.96 h.
Broadly, the inhibition is the drop in the measured response relative to a control, in per cent. Turning to `Cc1nc(Nc2ncc(C(=O)Nc3c(C)cccc3Cl)s2)cc(N2CCN(CCO)CC2)n1` [DASATINIB], the pIC50 with NCI-H2286 [16] is 7.48. The inhibition in vivo at 50 mg/kg with NCI-H2286 [17] is 50.9%. Also, in [18], the inhibition result was “Active”.
Turning to `Cn1cccc(C(=O)Nc2cccc(-c3ccc4[nH]ncc4c3)c2)c1=O`, the inhibition in data set [19] stood at 76%.

For the origin of these results see ChEMBL document CHEMBL4411287, “Discovery and optimization of a series of 3-substituted indazole derivatives as multi-target kinase inhibitors for the treatment of lung squamous cell carcinoma” (Eur J Med Chem, 2019).
